# Screening results as filed in PubChem.
# PGE2 EP2 inh = blocks the human prostaglandin E2 receptor EP2. P43116. C6 glioma cells expressing human EP2, cAMP TR-FRET; cells stimulated with saturating PGE2. inhibition, % at 25 µM. hit rate 0.52% among 260,000;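 active means percent inhibition above 40 after rounding to a whole number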;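 further: rat C6 glioma host cells with rolipram phosphodiesterase inhibitor present; the protocol text gives 20 µM as final concentration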
# Target sequence (P43116 whole entry, looked up): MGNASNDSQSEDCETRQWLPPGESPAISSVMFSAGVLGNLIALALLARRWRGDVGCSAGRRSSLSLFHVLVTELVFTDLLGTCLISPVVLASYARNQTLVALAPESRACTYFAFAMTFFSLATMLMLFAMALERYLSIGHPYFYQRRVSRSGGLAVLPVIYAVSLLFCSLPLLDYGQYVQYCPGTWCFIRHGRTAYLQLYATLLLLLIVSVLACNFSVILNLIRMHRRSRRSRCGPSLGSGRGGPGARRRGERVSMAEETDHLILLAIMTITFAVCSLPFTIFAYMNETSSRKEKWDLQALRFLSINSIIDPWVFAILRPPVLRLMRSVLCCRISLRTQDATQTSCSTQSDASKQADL
# NPY Y1 blocker = antagonists of human neuropeptide Y receptor Y1 | AID 1040 | hit rate 1% among 200,000 | P25929 | HEK293-CNG Y1 cells, membrane potential fluorescence; NPY at EC95, then isoproterenol | inhibition, % at 3.6 µM;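 active means inhibition above the campaign mean inhibition of all tested compounds plus 3 SD, cut at about 20% in these data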
#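 Material: HEK293 cells with Y1 receptor plus CNG channel; times: compound incubation 1 h at room temperature, readout 45 min post-stimulation; signal: fluorescence, membrane potential probe; read-out basis: fluorescence ratio normalized to % inhibition between controls; benchmarks: full-block control isoproterenol-only wells, zero-block control NPY plus isoproterenol wells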
# NPY1 pot ag = potentiators or agonists of human neuropeptide Y receptor Y1. NPY-Y1 expressing cells, potentiator/agonist activation. activation, % at 3.6 µM. hit rate 0.37% among 220,000; in the data active means activation above about 33%, passing the limit was not always enough;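 further: cells stimulated with NPY at EC10 then isoproterenol at EC100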
# NPY2 pot ag = potentiators or agonists of human neuropeptide Y receptor Y2. P49146. AID 1359. cells expressing NPY-Y2, potentiator/agonist read-out. hit rate 0.45% among 220,000. activation, % at 3.6 µM; in the data active means activation above about 27%;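 further: cells stimulated with NPY near EC25 plus isoproterenol at EC100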
# Target sequence (P49146 whole entry, looked up): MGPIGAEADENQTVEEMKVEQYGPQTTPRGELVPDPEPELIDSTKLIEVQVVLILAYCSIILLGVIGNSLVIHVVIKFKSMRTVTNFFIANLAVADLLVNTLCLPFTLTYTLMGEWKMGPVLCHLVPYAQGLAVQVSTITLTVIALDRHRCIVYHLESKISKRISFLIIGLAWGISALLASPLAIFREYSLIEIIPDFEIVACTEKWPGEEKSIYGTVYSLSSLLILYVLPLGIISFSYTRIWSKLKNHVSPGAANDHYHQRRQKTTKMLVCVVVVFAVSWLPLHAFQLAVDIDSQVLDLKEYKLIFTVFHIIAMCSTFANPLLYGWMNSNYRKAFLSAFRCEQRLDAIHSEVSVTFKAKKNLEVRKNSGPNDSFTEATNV
# NPY-Y2 antag = antagonists of human neuropeptide Y receptor Y2 | NPY-Y2 expressing cells, antagonist mode | inhibition, % at 2.7 µM | hit rate 0.99% among 140,000 | AID 793; in the data active means inhibition above about 17%
# EP2 mod = EP2 receptor (human) modulation; P43116; EP2-expressing cells, cAMP HTRF FRET, PGE2 co-stimulation; induction, % at 25 µM; hit rate 0.83% among 260,000; AID 940;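 active means compounds whose cAMP rise, as percent of the full-agonist control response, exceeds 60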;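 further: rat C6 glioma line stably carrying human EP2 under a CMV promoter; the protocol text gives 20 µM as final concentration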
# NPY-Y1 confirm = human NPY-Y1 potentiation or agonism, confirmation; shares compounds with NPY1 pot ag; cell-based NPY-Y1 potentiator/agonist assay; activation, % at 3.6 µM; hit rate 20% among 280; AID 1546; in the data active means activation above about 45%;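 further: cells challenged with NPY at its EC10 plus isoproterenol stimulus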
# NPY-Y2 counter = potentiates or activates NPY-Y2, counter-screen for NPY-Y1 hits. shares compounds with NPY1 pot ag. HEK293-CNG cells, membrane-potential fluorescence (FLIPR), 1536-well. activation, % at 3.6 µM. hit rate 20% among 280. AID 1649; in the data active means activation above about 33%
# NPY-Y1 agonist = counter-screen for NPY-Y1 potentiators: agonists of human NPY-Y1; HEK293 Y1-CNGC, membrane potential fluorescence, agonist mode; activation, % at 3.6 µM; shares compounds with NPY1 pot ag; hit rate 50% among 280;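 active means percent activation above the mean of DMSO-only control wells plus 3 SD of those wells, cut at about 18% in these data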;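 further: cells challenged with isoproterenol plus Ro 20-1724 with no NPY in test wells; Y1 agonism lowers isoproterenol-driven cAMP and reduces probe fluorescence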
# NPY-Y2 agonist = human NPY-Y2 agonism as NPY-Y1 counter-screen; hit rate 67% among 280; activation, % at 3.6 µM; HEK293 Y2-CNGC, membrane potential fluorescence, agonist mode; AID 1698; shares compounds with NPY1 pot ag;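 active means activation above the solvent-only control wells' mean plus 3 SD, cut at about 11% in these data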;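 further: agonism lowers cAMP so well fluorescence drops in active wells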
# CNGC inh 2 = CNG channel inhibition, counter-screen for NPY-Y1 potentiators; shares compounds with NPY1 pot ag; HEK293-CNG parental, isoproterenol cAMP, membrane potential fluorescence; inhibition, % at 3.6 µM; hit rate 42% among 280;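 active means inhibition above the mean of stimulated solvent-only control wells plus 3 SD, cut at about 22% in these data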
# Hits are given with their value; i = inactive; nt = not tested or not shown. Compounds with a hit are over-represented: about 2.8% of the library has one in this group of screens.
SMILES,PGE2 EP2 inh,NPY Y1 blocker,NPY1 pot ag,NPY2 pot ag,NPY-Y2 antag,EP2 mod,NPY-Y1 confirm,NPY-Y2 counter,NPY-Y1 agonist,NPY-Y2 agonist,CNGC inh 2
O=C(NC1CCCC1)C(c1ccccc1F)N(Cc1ccco1)C(=O)Cc1cccs1 (configuration not stated),i,nt,nt,nt,nt,i,nt,nt,nt,nt,nt
CCn1nnc(-c2ccccc2NC(=O)c2cccc(-n3cnnn3)c2)n1,i,i,i,i,i,i,nt,nt,nt,nt,nt
CC(=O)Oc1cc2c3c(c1)/C(=C1/SC(=S)NC1=O)C(=O)N3C(C)(C)C=C2C,i,nt,51.4,i,nt,i,i,40.1,36.9,43.0,39.7
Cc1ncc(-c2ccncc2)c(C2CCCN(C(=O)CCn3nccc3C)C2)n1 (configuration not stated),nt,nt,nt,nt,nt,i,nt,nt,nt,nt,nt
CC1CCN(CC(O)COC2CC(C)CCC2C(C)C)CC1 (configuration not stated),i,i,41,i,nt,i,i,i,i,16,i
CCCCC(=O)Nc1ccc(C(=O)Nc2ccc(S(=O)(=O)Nc3ccc(C)cc3)cc2)cc1,i,i,60,i,i,i,i,i,i,16,i
Cc1ccc(-c2nc(Nc3ccc(N4CCOCC4)cc3)c3ccccc3n2)cc1,i,nt,53,i,nt,i,51,42,58,45,58
COCCCn1c(Cc2ccccc2)nnc1SCC(=O)N1CCOCC1,i,nt,nt,nt,nt,i,nt,nt,nt,nt,nt
CCOc1ccccc1C(C(=O)NC(C)(C)C)N(C(=O)c1csnn1)C1CCCC1 (configuration not stated),i,nt,nt,nt,nt,i,nt,nt,nt,nt,nt
CC1=CC(C)(C)N(C(=O)CSc2nnc(C)s2)c2ccc(C)cc21,i,i,i,i,i,i,nt,nt,nt,nt,nt
COc1ccc(N(CCCN2C(=O)c3cccc4cccc(c34)C2=O)C(=O)c2ccncc2)cc1,i,i,42,i,nt,i,i,i,i,i,i
Cc1cccc(N2C(=S)NC3c4cc(Cl)ccc4OC2(C)C3C(=O)N(C)C)c1 (configuration not stated),i,i,42,i,nt,i,59,i,44,33,47
O=C(Nc1ccc(F)cc1)C1C2CCC3C(CCC21)C3(Cl)Cl (configuration not stated),i,nt,52,i,nt,i,i,i,i,i,i
Cn1c(=O)c2c(SCc3ccccn3)nc(C3CC3)nc2n(C)c1=O,i,i,i,i,i,i,nt,nt,nt,nt,nt
COC(=O)c1ccc(C)c(NC(=O)CCc2ccc(OC)cc2)c1,i,i,104.8,i,i,i,i,i,i,i,i
Cn1c(=O)[nH]c(=O)c2c1nc(N1CCCCC1)n2CCSc1nc2ccccc2o1,i,i,39.8,i,i,i,i,i,i,i,i
COc1ccc(Oc2c(Cl)cnn(-c3ccc(Cl)c(Cl)c3)c2=O)cc1,i,i,82,i,i,i,78,49,61,43,65
COC(=O)CSc1ccc(S(=O)(=O)N2CCCCCC2)cc1[N+](=O)[O-],i,i,59.7,i,nt,i,120.9,100.3,108.4,103.5,98.8
C=CCN1CCN(C(CCC)c2nnnn2C2CCCCC2)CC1 (configuration not stated),i,nt,nt,nt,nt,i,nt,nt,nt,nt,nt
Cc1ccccc1NC(=O)N1CCCC1C(=O)NC1CCCC1 (configuration not stated),i,nt,nt,nt,nt,i,nt,nt,nt,nt,nt
CCC(C)NC(=O)CCS(=O)(=O)c1nc(-c2ccc(OC)cc2)cc(C(F)(F)F)n1 (configuration not stated),i,nt,nt,nt,nt,i,nt,nt,nt,nt,nt
CCN1CCN(c2nc3ccccc3nc2C(C#N)C(=O)OCc2ccccc2)CC1 (configuration not stated),i,i,40.0,i,i,i,62.3,47.0,40.8,54.3,53.2
CC(C)Cn1c(=O)c2ccccc2c2ccccc2c1=O,i,i,i,i,i,i,nt,nt,nt,nt,nt
O=C(c1ccccc1)N1CCN(c2n[nH]c(=O)[nH]c2=O)CC1,i,i,44.9,i,nt,i,i,i,i,i,i
COC(=O)C1=CN(CC2CCCO2)C=C(C(=O)OC)C1c1ccsc1 (configuration not stated),i,i,i,i,i,i,nt,nt,nt,nt,nt
SMILES,PGE2 EP2 inh,NPY Y1 blocker,NPY1 pot ag,NPY2 pot ag,NPY-Y2 antag,EP2 mod,NPY-Y1 confirm,NPY-Y2 counter,NPY-Y1 agonist,NPY-Y2 agonist,CNGC inh 2
COc1cccc(NC(=O)C(Sc2nnc(-c3ccncc3)n2-c2ccc(Cl)cc2)c2ccccc2)c1 (configuration not stated),i,i,52,i,i,i,60,54,63,40,60
Cc1ccccc1NC(=O)CSc1nc(C2CC2)nc2sc3c(c12)CCCC3,i,nt,nt,nt,nt,i,nt,nt,nt,nt,nt
CC(O)C1CCC2C3CC[C@H]4CC(O)CCC4(C)C3CC3(OCCO3)C12C (some centres not stated),i,i,57.0,i,i,i,i,i,i,i,i
O=C(NC1CCN(C(=O)Nc2ccccc2C(F)(F)F)CC1)c1ccco1,i,nt,nt,nt,nt,i,nt,nt,nt,nt,nt
COCCCNCCCCOc1ccc(C)cc1[N+](=O)[O-],i,i,i,i,i,i,nt,nt,nt,nt,nt
CNCC(O)COc1cccc(OC)c1 (configuration not stated),i,i,56.1,i,nt,i,i,i,i,17.7,i
CC1CCC(C(C)C)C(OCC(O)CNC(C)c2ccccc2)C1 (configuration not stated),i,i,43,i,nt,i,i,39,45,42,i
CCCC(=O)Nc1ccc(NC(=O)CCc2ccccc2)cn1,i,i,52,i,i,i,i,i,i,i,i
CC(=O)c1ccc(NC(=O)CN2CCC(n3cnc4cc(F)ccc43)CC2)cc1,i,nt,nt,nt,nt,i,nt,nt,nt,nt,nt
COc1ccc(C(c2nnnn2C(C)(C)C)N2CCN(c3cc(Cl)ccc3C)CC2)cc1OC (configuration not stated),i,nt,nt,nt,nt,i,nt,nt,nt,nt,nt
Cc1ccc(C23CC4CC(CC(CN)(C4)C2)C3)cc1,i,i,35.4,i,nt,i,i,i,20.7,30.6,31.0
Cc1ccc(N2C(=S)NC3c4cc(Cl)ccc4OC2(C)C3C(=O)N(C)C)cc1 (configuration not stated),i,i,35,i,nt,i,74,44,51,47,51
COC(=O)CSc1nc2ccc(N)cc2s1,i,i,45,i,nt,i,92,67,71,64,85
COC(=O)[C@@H]1CC[C@H](C)[C@@H](c2ccc(C)cc2)N1C(=O)c1ccc(/C=N/OC[C@@H](O)[C@H]2O[C@@H]3OC(C)(C)O[C@@H]3[C@H]2O)cc1,nt,i,38.9,i,i,i,i,i,i,i,i
